Laboratory results from ChEMBL document CHEMBL1914334, “Discovery and characterization of potent and selective 4-oxo-4-(5-(5-phenyl-1,2,4-oxadiazol-3-yl)indolin-1-yl)butanoic acids as S1P₁ agonists” (Bioorg Med Chem Lett, 2011).
pEC50: −log10 of the molar value. Calls of active or inactive are those of the source. No cut-off for these calls is given here.

How the values were obtained:
[1] = target: T1, Sphingosine 1-phosphate receptor 1 (Homo sapiens, UniProt P21453); assay: Agonist activity at human S1P1 receptor expressed in HEK293 cells assessed as inhibition of forskolin-stimulated cAMP production after 1 hr by HTRF assay; type: functional, cell-based
Method in brief: (§1)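 Human S1P₁ cAMP HTRF read-out; each EC₅₀ is the mean of three or more replicates.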

[2] = target: T1, Sphingosine 1-phosphate receptor 1; assay: Agonist activity at human S1P1 receptor; type: functional; method in brief: as §1
[3] = Aqueous solubility of the compound; type: physicochemical; conditions: buffer
[4] = Half life in human; type: ADME, organism-based; conditions: in vivo
Mus musculus [5] = assay: Immunomodulatory activity BALB/C mouse assessed as induction of lymphopenia at 1 mg/kg, po after 5 hrs; type: functional, organism-based; set-up: dose 1 mg/kg
Method in brief: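 Male BALB/c mice were given a single oral dose of 1.0 mg/kg or vehicle (0.5% methylcellulose). Blood lymphocytes were counted at one time point, 5 h post-dose, with n = 6 per dose group (mean ± SD). Lowering was judged relative to the vehicle group.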

[6] = target: T1, Sphingosine 1-phosphate receptor 1; assay: Agonist activity at recombinant human S1P1 receptor expressed in HEK293 cells after 2 hrs by beta-arrestin assay; type: functional, cell-based
Mus musculus [7] = assay: Immunomodulatory activity BALB/C mouse assessed as induction of lymphopenia at 0.3 to 3 mg/kg, po after 8 hrs; type: functional, organism-based
Method in brief: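 Male BALB/c mice were dosed orally at 0.3, 1.0 or 3.0 mg/kg, or with vehicle (0.5% methylcellulose in water). Blood lymphocytes were followed over time post-dose (mean ± SD). Observed values were fitted with an indirect PK/PD model.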

T1 sequence (P21453 whole entry): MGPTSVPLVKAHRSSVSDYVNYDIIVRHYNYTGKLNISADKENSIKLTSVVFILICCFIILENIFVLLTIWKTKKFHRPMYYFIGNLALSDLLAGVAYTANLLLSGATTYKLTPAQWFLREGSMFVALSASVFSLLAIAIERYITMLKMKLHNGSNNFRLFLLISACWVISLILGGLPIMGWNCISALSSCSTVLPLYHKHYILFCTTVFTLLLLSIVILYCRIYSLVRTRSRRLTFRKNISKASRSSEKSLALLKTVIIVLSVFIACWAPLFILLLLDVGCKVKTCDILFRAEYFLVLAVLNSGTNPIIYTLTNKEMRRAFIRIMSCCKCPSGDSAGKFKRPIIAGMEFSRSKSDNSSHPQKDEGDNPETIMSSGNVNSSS

pEC50 [1]	Compound	also measured
8.14	FC(F)(F)c1cc(-c2nc(-c3ccc4[nH]ncc4c3)no2)cc(C(F)(F)F)c1	pEC50 [2]: 8.03
7.27	O=C(O)COc1ccc2c(c1)CCN(c1noc(-c3cc(C(F)(F)F)cc(C(F)(F)F)c3)n1)C2	
7.74	COc1ccc(-c2nc(-c3ccc4c(c3)CCN4C(=O)CCC(=O)O)no2)cc1C	
9.00	COc1ccc2c(c1)CCN(c1noc(-c3cc(C(F)(F)F)cc(C(F)(F)F)c3)n1)C2	
8.18	O=C(O)CCCC(=O)N1CCc2cc(-c3noc(-c4cc(C(F)(F)F)cc(C(F)(F)F)c4)n3)ccc21	
6.39	FC(F)(F)c1cc(-c2nc(N3CCc4[nH]cnc4C3)no2)cc(C(F)(F)F)c1	
7.74	N#Cc1cc(-c2nc(-c3ccc4c(c3)CCN4C(=O)CCC(=O)O)no2)ccc1OC1CCCC1	
8.01	O=C(O)CCn1ncc2cc(-c3noc(-c4cc(C(F)(F)F)cc(C(F)(F)F)c4)n3)ccc21	
8.31	O=C(O)CCCn1ncc2cc(-c3noc(-c4cc(C(F)(F)F)cc(C(F)(F)F)c4)n3)ccc21	
7.42	CCc1ccc(-c2nc(-c3ccc4c(c3)CCN4C(=O)CCC(=O)O)no2)cc1S(C)(=O)=O	
8.37	FC(F)(F)c1cc(-c2nc(-c3ccc4[nH]cnc4c3)no2)cc(C(F)(F)F)c1	
8.28	O=C(O)CCC(=O)N1CCc2cc(-c3noc(-c4ccc(Cl)c(OC(F)(F)F)c4)n3)ccc21	
8.82	COc1cc(-c2nc(-c3ccc4c(c3)CCN4C(=O)CCC(=O)O)no2)ccc1OC(F)F	
7.99	COc1cc(C#N)cc(-c2nc(-c3ccc4c(c3)CCN4C(=O)CCC(=O)O)no2)c1	
7.96	COc1ccc(-c2nc(-c3ccc4c(c3)CCN4C(=O)CCC(=O)O)no2)cc1Cl	
	CCN(c1ccc2[nH]ncc2c1)S(=O)(=O)c1cc(C(F)(F)F)cc(C(F)(F)F)c1	pEC50 [2]: 6.43
	C=CCN(c1ccccc1)S(=O)(=O)c1cc(Cl)cc(Cl)c1	pEC50 [2]: 8.17
8.79	N[C@@H](CC(=O)N1CCc2cc(-c3noc(-c4cc(C(F)(F)F)cc(C(F)(F)F)c4)n3)ccc21)C(=O)O	solubility [3]: < 10 µg/mL
8.20	COc1ccc(-c2nc(-c3ccc4c(c3)CCN4C(=O)CCC(=O)O)no2)cc1C#N	
6.99	O=C(O)CC(=O)N1CCc2cc(-c3noc(-c4cc(C(F)(F)F)cc(C(F)(F)F)c4)n3)ccc21	

pEC50 [1]	Compound	also measured
7.43	FC(F)(F)c1cc(-c2nc(-c3ccc4c(c3)CCN4)no2)cc(C(F)(F)F)c1	
8.38	O=C(O)CCCCn1cc2cc(-c3noc(-c4cc(C(F)(F)F)cc(C(F)(F)F)c4)n3)ccc2n1	
7.17	O=C(O)CCC(=O)N1CCc2cc(-c3noc(-c4ccc(OC(F)(F)F)cc4)n3)ccc21	
	CCCCCCCCc1ccc(CCC(N)(CO)CO)cc1.Cl [FINGOLIMOD HYDROCHLORIDE]	half-life [4]: 144 h
7.62	FC(F)(F)c1cc(-c2nc(N3CCc4[nH]ncc4C3)no2)cc(C(F)(F)F)c1	
7.39	O=C(O)CCC(=O)n1ccc2cc(-c3noc(-c4cc(C(F)(F)F)cc(C(F)(F)F)c4)n3)ccc21	
8.21	O=C(O)CCN1CCc2cc(-c3noc(-c4cc(C(F)(F)F)cc(C(F)(F)F)c4)n3)ccc21	
8.92	O=C(O)CCc1nc2cc(-c3noc(-c4cc(C(F)(F)F)cc(C(F)(F)F)c4)n3)ccc2[nH]1	Activity (Mus musculus [5]): inactive
6.53	COC(=O)CCCCn1cc2cc(-c3noc(-c4cc(C(F)(F)F)cc(C(F)(F)F)c4)n3)ccc2n1	
9.00	COc1ccc(-c2nc(-c3ccc4c(c3)CCN4C(=O)CCC(=O)O)no2)cc1OC(F)(F)F	
6.43	O=C(O)CCCn1ncc2c1CCN(c1noc(-c3cc(C(F)(F)F)cc(C(F)(F)F)c3)n1)C2	
8.96	CC(C)Oc1ccc(-c2nc(-c3ccc4c(c3)CCN4C(=O)CCC(=O)O)no2)cc1C#N	pEC50 [6]: 8.17; Activity (Mus musculus [7]): Active
7.35	CC[C@H](C)Oc1ccc(-c2nc(-c3ccc4c(c3)CCN4C(=O)CCC(=O)O)no2)cc1Cl	
8.89	O=C(O)CCC(=O)N1CCc2cc(-c3noc(-c4ccc(-c5cccs5)c(C(F)(F)F)c4)n3)ccc21	
7.12	FC(F)(F)c1cc(-c2nc(-c3ccc4[nH]ccc4c3)no2)cc(C(F)(F)F)c1	
8.40	CC(C)Oc1ccc(-c2nc(-c3ccc4c(c3)CCN4C(=O)CCC(=O)O)no2)cc1Br	
7.96	COc1ccc(-c2nc(-c3ccc4c(c3)CCN4C(=O)CCC(=O)O)no2)cc1C(F)(F)F	
8.57	CCc1ccc(-c2nc(-c3ccc4c(c3)CCN4C(=O)CCC(=O)O)no2)cc1C(F)(F)F	
9.09	O=C(O)CCC(=O)N1CCc2cc(-c3noc(-c4ccc(C5CCCC5)c(Cl)c4)n3)ccc21	
< 7.00	CCOC(=O)CCn1ncc2cc(-c3noc(-c4cc(C(F)(F)F)cc(C(F)(F)F)c4)n3)ccc21	
